In the library only some 2.9% were active in any assay of this set; here they are far more common.
OX1R antag-1: antagonists of human orexin 1 receptor (OX1R); O43613; inhibition, % at 6.6 µM; 330,000 compounds, 1.8% hits; OX1R-expressing cells, FRET antagonist read-out; in the data active = inhibition mostly above about 38%, no sharp cut-off; inactive = mostly below about 40%
Target sequence (O43613 whole entry, looked up): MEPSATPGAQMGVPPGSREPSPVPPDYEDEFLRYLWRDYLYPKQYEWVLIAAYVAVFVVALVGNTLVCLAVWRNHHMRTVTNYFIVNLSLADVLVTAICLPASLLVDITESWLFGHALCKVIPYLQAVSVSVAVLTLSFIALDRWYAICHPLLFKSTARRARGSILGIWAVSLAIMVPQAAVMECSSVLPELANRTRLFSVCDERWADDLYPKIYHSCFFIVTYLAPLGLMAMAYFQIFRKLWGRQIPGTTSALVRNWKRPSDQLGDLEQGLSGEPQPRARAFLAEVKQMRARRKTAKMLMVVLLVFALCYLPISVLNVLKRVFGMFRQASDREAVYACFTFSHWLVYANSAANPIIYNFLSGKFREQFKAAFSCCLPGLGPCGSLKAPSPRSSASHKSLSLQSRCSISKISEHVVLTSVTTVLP
M1 ag parental: nonselective activator or artifact in parental CHO-K1 cells. Fluo-8 calcium fluorescence; scaled to maximal ATP response, vehicle zero. activation, % at 3 µM. 360,000 compounds, 0.48% hits. AID 602248; in the data active = activation above about 15%;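 note: untransfected CHO-K1 host cells lacking M1 receptor as counterscreen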
CHO parental Ca: counter-screen for OX1R antagonists: effect in parental CHO cells; parental CHO-K1, ATP-induced calcium, Fluo-8 fluorescence; inhibition, % at 5.6 µM; 330,000 compounds, 0.63% hits; AID 463079;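 active = inhibition above that plate's mean sample inhibition plus 3 SD, cut at about 26% in these data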
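Assay system – parental CHO cells · Reagent – ATP stimulus · Detection – intracellular calcium via Fluo-8 no-wash fluorescent dye · Evaluation – percent inhibition of ATP-evoked calcium rise, normalized to controls · Controls – ATP wells versus no-ATP DMSO wells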
OX1R antag-2: antagonists of human orexin 1 receptor; O43613; CHO/OX1R cells, Fluo-8 calcium fluorescence, orexin A; inhibition, % at 5 µM; 330,000 compounds, 0.43% hits;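 active = inhibition above its plate's threshold, mean inhibition of all tested compounds on the plate plus 3 SD, cut at about 37% in these data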
CHO-K1 Ca PAM: M1 PAM counterscreen hit in parental CHO-K1 cells | 360,000 compounds, 0.02% hits | activation, % at 3 µM | ATP EC20, Fluo-8 calcium fluorescence; 0% at ATP EC20, 100% at ATP max;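 active = activation above the run cutoff, the mean activation of all test compounds plus 3 SD, cut at about 40% in these data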;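 note: peak over basal fluorescence ratio in a 140 s read after ATP addition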
CHO-K1 Ca antag: counter-screen for M1 antagonists: effect in parental CHO-K1 cells. ATP-induced calcium, Fluo-8 fluorescence. inhibition, % at 3 µM. 360,000 compounds, 0.6% hits;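 active = inhibition above a per-plate cutoff, the plate's mean sample inhibition plus 3 SD, cut at about 24% in these data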
Numbers stand for hits; – = inactive; · = not tested or not shown.

SMILES	OX1R antag-1	M1 ag parental	CHO parental Ca	OX1R antag-2	CHO-K1 Ca PAM	CHO-K1 Ca antag
CCOC(=O)c1nn(-c2cccc(OC)c2)c(-c2ccccc2)c1C(=O)c1ccccc1	55.5	–	–	–	–	–
Cc1ccc(S(=O)(=O)N2CCC[C@H]2C(=O)Nc2ccccc2Cl)cc1	61.2	–	–	–	–	–
CCOc1cc(C=O)cc(Cl)c1OCC(N)=O	–	–	–	–	–	–
CCOC(=O)C1CCN(C(=O)c2c(C)oc3c2C(=O)c2ccccc2C3=O)CC1	70.3	–	–	–	–	–
CCNC(=O)c1cc2c(=O)n3cccc(C)c3nc2n(CCc2ccccc2)c1=N	–	–	–	–	–	–
COc1ccc(N=C2NC(=O)S/C2=C\c2ccc(N(C)C)cc2)cc1	–	–	37	–	–	–
CC(=O)Nc1nc2n(n1)C(c1ccccc1)C=C(c1ccccc1)N2 (stereo not drawn)	–	–	–	–	–	–
CCCCCCSc1ccc([C@H]2N[C@@](C)(C(=O)OC)[C@H]3C(=O)N(CC)C(=O)[C@@H]23)cc1	–	–	–	–	–	–
CCCn1nnc(NC(=O)c2cccc(Cl)c2)n1	–	–	–	–	–	–
CSc1ccccc1NC(=O)c1cc(-c2ccco2)on1	66	–	–	–	–	–
Cc1ccc(C)c(S(=O)(=O)NCc2ccncc2)c1	–	–	–	–	–	–
CC(C)C(C)NC(=O)CN1C(=O)NC2(CCc3ccccc32)C1=O (stereo not drawn)	–	–	–	–	–	–
C[C@@H]1CN([C@H](C)CO)C(=O)c2cc(C#Cc3ccccc3F)cnc2O[C@@H]1CN(C)S(=O)(=O)c1ccccc1F	·	–	·	·	–	24.8
Cc1ccc(C(=O)Nc2cccc(-c3nc4ncccc4o3)c2)cc1	–	–	–	–	–	–
O=C(Nc1ccccc1C(=O)N1CCN(c2ccccc2)CC1)c1ccco1	51.1	–	–	–	–	–
COc1ccc(S(=O)(=O)n2cccc2)cc1	–	–	–	–	–	–
Cc1c(Br)ccc(NC(=O)Cn2nc(-c3cccs3)ccc2=O)c1C	54.6	–	–	–	–	–
CCN(CC(=O)NCc1cccs1)C(=O)/C=C/c1ccc(OC)cc1OC	–	–	–	–	–	–
COC(=O)c1ccccc1NC(=O)c1cc(-c2ccco2)on1	–	–	–	–	–	–
CSc1nncn1/N=C/c1ccc2c(c1)OCO2	–	–	–	–	–	–
O=C(Nc1nc(-c2cccs2)c(C(=O)C(F)(F)F)s1)c1ccccc1	60	–	–	–	–	–
O=C1CCc2cc(Br)ccc2O1	·	–	·	·	–	–
CC(=O)Nc1cccc(NC(=O)CSc2n[nH]c(-c3ccccc3)n2)c1	47.5	–	–	–	–	–
Cc1cccc(NC(=O)C2CCCN2S(=O)(=O)c2ccc(Cl)cc2)n1 (stereo not drawn)	76.3	–	–	–	–	–
COc1ccc(CCNc2ccc(N3C(=O)CC(C)C3=O)cc2[N+](=O)[O-])cc1OC (stereo not drawn)	–	–	54.5	–	–	–
SMILES	OX1R antag-1	M1 ag parental	CHO parental Ca	OX1R antag-2	CHO-K1 Ca PAM	CHO-K1 Ca antag
O=S1(=O)CC(N2CC=CC2)CN1Cc1ccc(F)cc1 (stereo not drawn)	·	–	·	·	–	29
CC(N=Cc1cc([N+](=O)[O-])ccc1O)c1ccccc1 (stereo not drawn)	–	–	–	–	–	–
O=C(CCc1ccccc1)Nc1ccc2ccccc2n1	–	–	–	–	–	–
CN1/C(=C\C(=O)COC(=O)c2ccccc2O)C(C)(C)c2ccccc21	–	17	–	–	–	–
CN(C)CCNC(=O)c1nn(C)c2c1CCc1ccccc1-2	–	–	–	–	–	–
COc1ccc2cc3cc(C(=O)NCc4cccs4)oc3nc2c1	–	–	–	–	–	–
COc1cccc(CC(NC(C)=O)C(=O)NC2CCN(C(=O)c3ccc(Cl)cc3)CC2)c1OC (stereo not drawn)	–	–	–	–	–	–
Cc1cccc(C)c1NC(=O)CN(C)C(=O)c1ccccc1OCc1ccc(F)cc1	–	–	–	–	–	–
CC(C)NC(=O)C1(C)CCCN1C(=O)c1ccc2c(c1)C(C)(C)CCC2(C)C (stereo not drawn)	·	–	·	·	–	–
CCN(CC)C(=O)c1ccc(S(=O)(=O)N2CCC(c3nc4ccccc4s3)CC2)cc1	37	–	–	–	–	–
COCCNC(=O)c1ccc(CN2CCC(Cc3ccccc3)CC2)cc1	–	–	–	–	–	–
CSc1nc(N)nc(SCC(=O)Nc2ccc(Cl)cc2)c1C#N	–	–	–	–	–	–
Brc1ccc2ncnc(Nc3cccc4ccccc34)c2c1	–	19	–	–	–	–
COc1c(C)cc(C(=O)C2CCCN(C(=O)c3ccc4[nH]ccc4c3)C2)cc1C (stereo not drawn)	75	–	–	–	–	–
CCCc1cc(C(=O)N2CCCC(C(=O)c3cc(C)c(OC)c(C)c3)C2)n(C)n1 (stereo not drawn)	37	–	–	–	–	–
O=C(Nc1ccc(F)c(Cl)c1)N1CCCCCC1	–	–	–	–	–	–
CCc1nnc(NS(=O)(=O)c2ccc(NC(=O)c3cccc(OC)c3)cc2)s1	–	–	–	–	–	–
CS(=O)(=O)c1ccc(Cl)c(NC(=O)CSc2n[nH]c(-c3cccs3)n2)c1	–	–	–	–	–	–
O=C(COc1ccc(Cl)cc1Br)N1CCN(c2ncccn2)CC1	·	–	·	·	–	–
CCCc1nnc(NC(=O)CSc2nc3ccccc3[nH]2)s1	–	–	–	–	–	30.5
C=CCc1cccc(CNc2cnc3ccccc3c2)c1O	–	–	72.3	–	–	38.5
CCOC(=O)c1cc2c(C)n(-c3ccc(C)cc3)c(C)c2ccc1=O	41	–	–	–	–	–
Cc1ccccc1OCc1nnc(SC(C)C(=O)O)n1Cc1ccccc1 (stereo not drawn)	62.7	–	–	–	–	–
N#Cc1cnn(CC2CCCCC2)c1N	–	–	–	–	–	30
COc1ccccc1NC(=O)c1cc2c(CO)cnc(C)c2oc1=Nc1cc(OC)c(OC)c(OC)c1	–	–	–	–	–	–
COc1ccccc1-c1nnc2sc(-c3ccc(N(C)C)cc3)nn12	69	–	–	–	–	–
Cc1cccc(Sc2ccc([N+](=O)[O-])cc2[N+](=O)[O-])n1	–	–	–	–	–	–
O=[N+]([O-])c1ccc(-c2csc(N3CCc4ccccc4C3)n2)cc1	–	–	–	–	–	–
